We go through 8 molecules from ChEMBL document CHEMBL1123678, “Octahydropyrazino[2',3':3,4]pyrido[1,2-a]indoles. A new class of potent antihypertensive agents” (1987).

Molecules are shown by their SMILES. The source made the active and inactive calls. The calls are words filed in the database; no cut-off is given here.

The test system of assay [1] is Rattus norvegicus. The experiment in a line: Antihypertensive activity was determined in cannulated spontaneously hypertensive rats(SHR) and maximum decrease of mean arterial blood pressure (MABP) at 10 mg/kg oral dose. The format is functional, Artery. An outline of the steps:
(§1)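 Cannulated SHR given compound by gastric gavage in 0.5% methylcellulose (5 mL/kg), doses 0.1–50 mg/kg, 4–8 animals per dose, after 1-h equilibration. MABP recorded for 4 h; maximal % decrease reported with time to peak effect. Significance by two-way analysis of variance.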

In assay [2] the test system is Rattus norvegicus. The experiment in a line: Vasopressor responses to epinephrine as a measure of the alpha-1-adrenoceptor blocking activity at 10 mg/kg administered orally was reported to be reversed. Type of assay: functional, organism-based. The arrangement: dose 10 mg/kg.
Assay [3] concerns Rattus norvegicus. The experiment in a line: Vasopressor responses to epinephrine as a measure of the alpha-1-adrenoceptor blocking activity at 10 mg/kg administered orally was reported to have no change. The format is functional, organism-based. Details: dose 10 mg/kg.
For assay [4], the system named is Rattus norvegicus. The experiment in a line: Antihypertensive activity was determined in cannulated spontaneously hypertensive rats(SHR) and activity rating was given with respect to MABP values at 10 mg/kg oral dose;a decrease of MABP by >40% at 10 mg/kg and by 10-207. Type of assay: functional, organism-based. In outline:
(§2)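 Cannulated SHR dosed orally (gavage) in 0.5% methylcellulose, 5 mL/kg; 4–8 rats per dose. MABP monitored 4 h, maximal change taken. Rating scale: 0 = no significant activity at 50 mg/kg, stepping up to 6 = MABP fall >40% at 10 mg/kg and 10–20% at 0.25–1 mg/kg, based on % MABP decreases at set doses.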

Assay [5] deals with Rattus norvegicus. The experiment in a line: Antihypertensive activity was determined in cannulated spontaneously hypertensive rats(SHR) and maximum decrease of mean arterial blood pressure (MABP) at 0.5 mg/kg oral dose. The format is functional, Artery. An outline of the steps:
as §1

Assay [6] has as its system Rattus norvegicus. The experiment in a line: Antihypertensive activity was determined in cannulated spontaneously hypertensive rats(SHR) and maximum decrease of mean arterial blood pressure (MABP) at 1 mg/kg oral dose. Type of assay: functional, Artery. In outline: as §1
The subject of assay [7] is Rattus norvegicus. The experiment in a line: Vasopressor responses to epinephrine as a measure of the alpha-1-adrenoceptor blocking activity at 2.5 mg/kg administered orally was reported to be reversed. The arrangement: dose 2.5 mg/kg. The format is functional, organism-based.
Assay [8] has as its system Rattus norvegicus. The experiment in a line: Antihypertensive activity was determined in cannulated spontaneously hypertensive rats(SHR) and marked bradycardia was reported at a dose of 10 mg/kg. Type of assay: functional, organism-based. The arrangement: dose 10 mg/kg.
In assay [9] the test system is Rattus norvegicus. The experiment in a line: Vasopressor responses to epinephrine as a measure of the alpha-1-adrenoceptor blocking activity at 1 mg/kg administered orally was reported to be reversed. Type of assay: functional, organism-based. The arrangement: dose 1 mg/kg.
Assay [10] relates to Rattus norvegicus. The experiment in a line: Antihypertensive activity was determined in cannulated spontaneously hypertensive rats(SHR) and maximum decrease of mean arterial blood pressure (MABP) at 2.5 mg/kg oral dose. The format is functional, Artery. In outline: as §1
The test system of assay [11] is Rattus norvegicus. The experiment in a line: Vasopressor responses to epinephrine as a measure of the alpha-1-adrenoceptor blocking activity at 5 mg/kg administered orally was reported to be antagonized. Details: dose 5 mg/kg. The format is functional, organism-based. Conditions: filed as antagonist.
In assay [12] the test system is Rattus norvegicus. The experiment in a line: Antihypertensive activity was determined in cannulated spontaneously hypertensive rats(SHR) and heart rate response was reported to reduce by 10-25% after 4 hr at a peroral dose of 5 mg/kg. Type of assay: functional, organism-based. Details: dose 5 mg/kg.
In assay [13] the test system is Rattus norvegicus. The experiment in a line: Antihypertensive activity was determined in cannulated spontaneously hypertensive rats(SHR) and marked bradycardia was reported at a dose of 25 mg/kg. Type of assay: functional, organism-based. The arrangement: dose 25 mg/kg.
Assay [14] relates to Rattus norvegicus. The experiment in a line: Vasopressor responses to epinephrine as a measure of the alpha-1-adrenoceptor blocking activity at 2.5 mg/kg administered orally was reported to be antagonized. The format is functional, organism-based. Details: dose 2.5 mg/kg. Conditions: filed as antagonist.
The test system of assay [15] is Rattus norvegicus. The experiment in a line: Antihypertensive activity was determined in cannulated spontaneously hypertensive rats(SHR) and maximum decrease of mean arterial blood pressure (MABP) at 5 mg/kg oral dose. Type of assay: functional, Artery. An outline of the steps: as §1
Assay [16] has as its system Rattus norvegicus. The experiment in a line: Antihypertensive activity was determined in cannulated spontaneously hypertensive rats(SHR) and activity rating was given with respect to MABP values at 25 mg/kg oral dose;lowering MABP by 20-30% at 5 mg/kg and by 10-20% at 1-2.5 mg/kg. Type of assay: functional, organism-based. An outline of the steps:
as §2

Assay [17] relates to Rattus norvegicus. The experiment in a line: Vasopressor responses to epinephrine as a measure of the alpha-1-adrenoceptor blocking activity at 25 mg/kg administered orally was reported to be antagonized. Type of assay: functional, organism-based. The arrangement: dose 25 mg/kg. Conditions: filed as antagonist.
The subject of assay [18] is Rattus norvegicus. The experiment in a line: Antihypertensive activity was determined in cannulated spontaneously hypertensive rats(SHR) and maximum decrease of mean arterial blood pressure (MABP) at 25 mg/kg oral dose. The format is functional, Artery. In outline: as §1
Assay [19] has as its system Rattus norvegicus. The experiment in a line: Vasopressor responses to epinephrine as a measure of the alpha-1-adrenoceptor blocking activity at 50 mg/kg administered orally was reported to be antagonized. Details: dose 50 mg/kg. The format is functional, organism-based.
In assay [20] the test system is Rattus norvegicus. The experiment in a line: Antihypertensive activity was determined in cannulated spontaneously hypertensive rats(SHR) and maximum decrease of mean arterial blood pressure (MABP) at 50 mg/kg oral dose. Type of assay: functional, Artery. In outline: as §1
Assay [21] concerns Rattus norvegicus. The experiment in a line: Vasopressor responses to epinephrine as a measure of the alpha-1-adrenoceptor blocking activity at 25 mg/kg administered orally was reported to have no change. The format is functional, organism-based. Details: dose 25 mg/kg.
The test system of assay [22] is Rattus norvegicus. The experiment in a line: Antihypertensive activity was determined in cannulated spontaneously hypertensive rats(SHR) and marked bradycardia was reported at a dose of 50 mg/kg. Details: dose 50 mg/kg. The format is functional, organism-based.
The test system of assay [23] is Rattus norvegicus. The experiment in a line: Antihypertensive activity was determined in cannulated spontaneously hypertensive rats(SHR) and heart rate response was reported to be reduce by 10-25% after 4 hr at a dose of 50 mg/kg. The format is functional, organism-based. Details: dose 50 mg/kg.

Take `CCN1CCN(CC)C2c3c(C)c4cc(Br)ccc4n3CCC21.Cl` (stereo not given): the “Decrease in MABP” value in assay [1] worked out at 15%. Also, in assay [2], the Activity entry is given as “Vasopressor response reversed”.
On to `Cc1c2n(c3ccccc13)CCC1C2NCCN1CCOc1ccccc1` (stereo not given), for which the “Decrease in MABP” value in assay [1] was determined as 7%. Also, the result in [3] was inactive.
For the molecule `COc1cc2nc(N3CCN(C(=O)c4ccco4)CC3)nc(N)c2cc1OC` [PRAZOSIN], the entries for the “Decrease in MABP” value in [1], in [5] and in assay [6] were 49%, 35% and 46%, respectively. The Activity rating entry in assay [4] was “Active”.
Turning to `Br.CCCN1CCN(C(C)C)C2CCn3c(c(C)c4ccccc43)C21` (stereo not given), the “Decrease in MABP” value in [1] was determined as 40%; in [6] it was 19%; in [10], 25%. The Activity result in assay [7], in assay [2] and in assay [9] was “Vasopressor response reversed” each time. The HR entry in [8] was “Heart rate response was reported to reduce by 10-25% after 4 hr at a peroral dose of 1.0 mg/kg”.
For `O=C(NC1CCN(CCc2c[nH]c3ccccc23)CC1)c1ccccc1` [INDORAMIN], the Activity result in assay [11], in assay [14] and in [17] was “Antagonist” in each case. Also, the HR result in [12] and in [13] was “Active” throughout. For the same molecule, the “Decrease in MABP” value is 29% in [15], 12% in assay [10] and 40% in assay [18]. Besides, the Activity rating result in assay [16] is “Active”.
As for `Br.Br.CCN1CCNC2c3c(C)c4ccccc4n3CCC21` (stereo not given), the figures for the “Decrease in MABP” value in assay [1], in assay [20] and in assay [18] were 23%, 31% and 26%, respectively. Also, in assay [19], the Activity entry is reported as “Vasopressor response antagonized”. Besides, the result in assay [21] and in assay [3] was inactive. The HR result in assay [22] is “Heart rate response was reported to reduce by 10-25% after 4 hr at a peroral dose of 25 mg/kg”.
Take `Cc1c2n(c3ccccc13)CCC1C2N(C)CCN1C` (stereo not given): the “Decrease in MABP” value in [1] stood at 23%; in assay [15] it was 13%.
Regarding `CCN1CCN(CC)[C@H]2c3c(C)c4ccccc4n3CC[C@H]21.Cl.Cl`, the HR result in assay [23] is “Heart rate response was reported to be reduce by 10-25% after 4 hr at a dose of 25 mg/kg”. In addition, the “Decrease in MABP” value in assay [20] was 25%.
